This is a sample that favours compounds with a hit; in the whole collection about 4.8% have one here.
Mdm2 MdmX PPI: human Mdm2/MdmX binding inhibition; 330,000 tested, 3% active; SaOS-2 split-luciferase Mdm2/MdmX complementation, luminescence; AID 485346; inhibition, % at 8 µM; O15151+Q00987;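 active means inhibition of at least 50% at 8 µM in the primary screen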
UPR XBP1 act: activators of adaptive arm of unfolded protein response (XBP1); CHO-XBP1 luciferase reporter, IRE1-XBP1 UPR activation, luminescence; percent of tunicamycin response, DMSO as zero; activation, % at 20 µM; 330,000 tested, 0.33% active;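 active means versus positive control, 20 µM dose yields 30% or more activation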
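Material: CHO cell line with stable XBP1 luciferase reporter; buffer or medium: F12 medium containing 10% fetal bovine serum; compound: single point, 20 µM final compound, 1% DMSO; incubation: 6 h treatment, 37 °C; measured by: glow luminescence from Steady-Glo reagent; evaluation: activation, % of tunicamycin; control set: tunicamycin high, DMSO low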
UPR CHOP act: activators of apoptotic arm of unfolded protein response (CHOP); CHO-CHOP luciferase reporter, UPR activation, luminescence; percent of tunicamycin response over DMSO baseline; activation, % at 10 µM; 330,000 tested, 0.34% active; AID 449763;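 active means at 10 µM dose, activation of 40% or more, normalized to positive control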
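System: CHO-CHOP luciferase reporter cell line | Buffer or medium: F12 medium containing 10% fetal bovine serum | Doses: One dose, 10 µM in 0.5% DMSO | Times: 6 h compound exposure at 37 °C after overnight seeding | Signal: Luciferase luminescence | Read-out: % activation vs tunicamycin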
Beta cell apopt: beta cell apoptosis inhibition; INS-1E cytokine-induced death, ATP luminescence, 48 h; percent of positive-control rescue, neutral wells zero; protection from apoptosis, % (concentration not given with the values); 300,000 tested, 0.8% active; AID 435005;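 active means Every replicate reaches about 75%, or at least half do and their mean reaches it too, limit read from the data; inconclusive means At least half of replicates reach the limit but their mean does not; inactive means Under half of replicates reach the limit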;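 further: higher means more ATP so stronger rescue from cytokine killing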
CSC inhib: blocks cancer stem cells; cancer stem cell-like cells viability, luminescence; inhibition, % at 7.5 µM; 300,000 tested, 1.1% active; AID 2717; in the data active means inhibition above about 75%; inconclusive means no clear call, values can overlap the other calls; tested in HMLE shEcad cells
SKKanGAS inh: blocks kanamycin growth of S. pyogenes SKKanGAS strain. BacTiter-Glo, 6 h. 300,000 tested, 1.3% active. AID 1662. inhibition, % at 7.5 µM;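 active means mean replicate score, as percent of positive control median, at least 50; inconclusive means mean below 50 but one replicate at or above 50; inactive means mean and every replicate below 50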;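 further: strain carries kanamycin resistance gene driven by streptokinase promoter and grows in 40 µg/ml kanamycin; loss of luminescence reflects streptokinase promoter inhibition or plain growth inhibition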
Mdm2 MdmX conf: confirmation of human Mdm2/MdmX interaction inhibitors; 10,000 tested, 55% active; shares compounds with Mdm2 MdmX PPI; inhibition, % at 8 µM; Mdm2-MdmX binding, luminescent assay; in the data active means inhibition above about 40%
Full FLuc ctr: full-length luciferase inhibition in Mdm2/MdmX counter-screen; shares compounds with Mdm2 MdmX PPI; SaOS-2 full-length luciferase counterscreen, luminescence; inhibition, % at 8 µM; 6,200 tested, 77% active; AID 504607;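 active means mean inhibition at 8 µM reaching about 37%, which flags the compound as non-specific, limit read from the data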;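 further: p53-null SaOS-2 cells with luciferase driven by a doxycycline-inducible promoter; compound on cells about two nights before reading with doxycycline added after day one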
Hits are given with their value; . = inactive; ? = inconclusive; / = not tested or not shown.

SMILES	Mdm2 MdmX PPI	UPR XBP1 act	UPR CHOP act	Beta cell apopt	CSC inhib	SKKanGAS inh	Mdm2 MdmX conf	Full FLuc ctr
CCOc1ccc2[nH]c3c(N4CCc5ccccc5C4)ncnc3c2c1	57	.	.	.	87	51	59	.
Cc1oc2ccc(O)c(CN3CCOCC3)c2c1C(=O)c1ccc(Cl)cc1	.	.	.	.	.	.	/	/
Cc1cc(NC(=O)COC(=O)c2ccccc2S(=O)(=O)N(C)c2ccccc2)no1	96	.	.	.	.	.	72	43
Cc1cccc(/C(N)=N/OC(=O)c2ccco2)c1	.	.	.	.	.	.	/	/
COc1ccc(-n2nnc3c(SC(C(C)=O)C(=O)N(C)C)ncnc32)cc1 (stereo unspecified)	.	.	.	/	.	.	/	/
COCC1CCN(C(=O)c2ccc(OC3CCN(Cc4ccccn4)CC3)cc2)C1 (stereo unspecified)	.	.	.	.	.	.	/	/
CC(=O)N(c1ccccc1C)C1CCCC1	.	.	.	.	.	.	/	/
N#C/C(=N\Nc1cccc(C(F)(F)F)c1)C(=O)c1ccsc1	78.1	.	.	.	.	.	63.2	66.7
O=C1NC(Cc2ccccc2)c2nc3cc(F)ccc3c(=O)n2-c2ccccc21 (stereo unspecified)	.	.	.	.	/	/	/	/
CC(=O)N1CCN(c2ccc(NC(=O)c3ccc([N+](=O)[O-])o3)cc2Cl)CC1	69.3	.	72.8	.	.	.	68.3	.
Cc1ccc(/C(N)=N/OC(=O)N2CCOCC2)cc1	94.8	.	.	/	/	.	50.6	125.6
COC(=O)c1c(NC(=O)c2ccccc2)sc(C(N)=O)c1C	.	.	.	/	/	.	/	/
COc1ccc(/C(N)=N/OC(=O)c2c(-c3ccccc3Cl)noc2C)cc1OC	100	.	.	.	.	.	96	96
CC(=O)NC(CCS(C)(=O)=O)C(=O)Nc1cc(Cl)ccc1Cl (stereo unspecified)	.	.	.	.	.	.	/	/
O=[N+]([O-])c1cccc2c(N3CCCC3)ccnc12	51.7	.	.	112.1	.	.	.	/
CCOCCOC(=O)c1[nH]c2c(c1C)C(=O)CC(c1ccccc1)C2 (stereo unspecified)	50.1	.	.	.	.	.	55.8	95.7
CC(C)C[C@H](NC(=O)c1nc[nH]c1C(=O)N[C@@H](CC(C)C)C(=O)OC(C)(C)C)C(=O)OCc1ccccc1	63.8	.	.	?	.	57.9	.	/
CCOc1ccccc1NC(=O)NNC(=O)c1ccc2ccccc2c1	60	.	.	.	/	.	50	83
O=C(Cc1csc(Nc2nc(=S)[nH]c3ccccc23)n1)NCc1cccc(Cl)c1	85.3	.	.	.	.	/	.	/
Cc1ccc(Cl)cc1NC(=O)CC(O)(C(F)(F)F)C(F)(F)F	59	.	.	/	.	.	.	/
Cc1nc2ncccn2c1-c1csc(Nc2ccc(N(C)C)cc2)n1	/	/	/	/	/	.	/	/
O=C(COC(=O)C1CCN(c2ccc(C(F)(F)F)cn2)CC1)Nc1cccc(F)c1	.	.	.	.	.	.	/	/
CCCCNC(=O)C(=O)NCC1CCCN1S(=O)(=O)c1cccs1 (stereo unspecified)	.	.	.	.	.	.	/	/
Cc1cc(C)c2ccc(NN)nc2c1O	59	.	.	.	.	68	41	47
Cc1ccc(Sc2ccc(NC(=O)CCl)cc2)c(C)c1	66	.	.	.	.	.	.	/
SMILES	Mdm2 MdmX PPI	UPR XBP1 act	UPR CHOP act	Beta cell apopt	CSC inhib	SKKanGAS inh	Mdm2 MdmX conf	Full FLuc ctr
COc1cnc(-c2ccccn2)nc1NC(C)C	79	.	.	.	.	?	87	48
Cc1ccc(-n2nnnc2SCC(=O)Nc2nc(-c3ccc(F)cc3)cs2)cc1C	65.4	.	.	.	.	.	.	47.0
CC(=O)Oc1cc2c(C(=O)NCCCN3CCOCC3)c(C)oc2c2ccccc12	51	.	.	/	.	.	.	/
COC(=O)c1ccc(CNC(=O)C(C)N=C2NS(=O)(=O)c3ccccc32)cc1 (stereo unspecified)	.	.	.	/	/	/	/	/
COc1cc(NC(=O)c2ccno2)cc(C(=O)Nc2cccc(C(F)(F)F)c2)c1	.	.	.	.	.	.	/	/
Cc1ccc(Cl)cc1N(C(=O)c1csnn1)C(C(=O)NC1CCCC1)c1ccco1 (stereo unspecified)	.	.	.	.	.	.	/	/
CCCN1CCc2nc(SCC(=O)Nc3ccc(C)c(Cl)c3)[nH]c(=O)c2C1	.	.	.	.	.	.	/	/
C=C(C)CNC(=S)NNC(=O)CCn1c2cc(Cl)ccc2c2ccc(Cl)cc21	.	.	.	.	.	.	/	/
CCC(=O)N1c2ccc(S(=O)(=O)NC3CCCCC3)cc2CC1C (stereo unspecified)	.	.	.	.	.	.	/	/
CCn1c(=S)[nH]c2cc(S(=O)(=O)N3CCCCC3)ccc21	81.9	.	.	.	.	.	49.5	84.4
O=C(OCc1c(-c2ccccc2)ncc2ccccc12)c1ccc(C(F)(F)F)cc1	78	.	.	.	.	/	.	/
O=C(c1ccc2c(c1)OCO2)C1CCCN(Cc2ccc(OC(F)F)cc2)C1 (stereo unspecified)	.	.	.	.	.	.	/	/
COc1ccc(Br)cc1/C=N/NC(=O)c1cccnc1	.	.	.	.	.	.	/	/
CC1CCCN(C(=O)C2CCN(S(=O)(=O)c3ccccc3)CC2)C1 (stereo unspecified)	.	.	.	.	.	/	/	/
Cc1ccc(CN2CC(C(=O)NNC(=O)c3ccc(F)cc3)CC2=O)cc1 (stereo unspecified)	.	.	.	.	/	/	/	/
CCn1cc(C(=O)NCCCN2CC(C)CC(C)C2)c(=O)c2cc(S(=O)(=O)N(C)C3CCCCC3)ccc21 (stereo unspecified)	52	.	.	.	.	.	.	60
CCCOc1ccc(CCCN=C(N)N)cc1Cl	51.5	.	.	.	.	.	.	/
c1cc2c(cc1-c1csc(NNC3=NCCCCC3)n1)OCCO2	.	.	.	.	.	.	/	/
CC(=O)NC(C)c1cc(F)c2cccnc2c1O (stereo unspecified)	.	.	.	.	.	/	/	/
CCOc1ncccc1C(=O)OCC(=O)NCc1ccccc1	.	.	.	.	.	/	/	/
Cc1nc(SCC(=O)Nc2ccccc2C(F)(F)F)c(C#N)c(C)c1CC(=O)c1ccc(Br)cc1	53	33	.	.	.	.	.	/

Screening data (PubChem)
